Among the data in ChEMBL document CHEMBL1275301, “Antihypertensive activity of newer 1,4-dihydro-5-pyrimidine carboxamides: synthesis and pharmacological evaluation” (2010) are inhibition in vivo and Activity values, retold here.

Assay [1] has as its system Rattus norvegicus. Description: Antihypertensive activity against DOCA-salt induced hypertension in albino rat assessed as reduction in systolic blood pressure at 10 mg/kg, po after 180 mins by tail-cuff method. Format: functional. The settings on record: Artery, 3 h. The essentials: (§1)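 Rats given DOCA 20 mg/kg s.c. twice weekly in olive oil for 4 weeks, with 1% w/v NaCl as drinking water, reaching systolic 160–180 mm Hg. Rats were trained in restrainer and tail-cuff sessions. Compounds in 0.5% CMC were dosed at 10 mg/kg by oral feeding needle, with vehicle and nifedipine groups. BP was read before dosing and after, with the tail warmed at 37 °C for 2–5 min. Each compound was run three times in one week and readings averaged.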

Assay [2] concerns Rattus norvegicus. Description: Antihypertensive activity against DOCA-salt induced hypertension in albino rat assessed as reduction in systolic blood pressure at 10 mg/kg, po up to 360 mins by tail-cuff method. Format: functional, organism-based. The following applies: Artery. The arrangement: dose 10 mg/kg. The procedure, abridged:
as §1

The subject of assay [3] is Rattus norvegicus. Description: Antihypertensive activity against DOCA-salt induced hypertension in albino rat assessed as reduction in systolic blood pressure at 10 mg/kg, po after 30 mins by tail-cuff method. Format: functional. The settings on record: Artery, 0.5 h. The procedure, abridged: as §1
The subject of assay [4] is Rattus norvegicus. Description: Antihypertensive activity against DOCA-salt induced hypertension in albino rat assessed as reduction in systolic blood pressure at 10 mg/kg, po after 240 mins by tail-cuff method. It is filed as functional. The settings on record: Artery, 4 h. The procedure, abridged: as §1
Assay [5] has as its system Rattus norvegicus. Description: Antihypertensive activity against DOCA-salt induced hypertension in albino rat assessed as reduction in systolic blood pressure at 10 mg/kg, po after 720 mins by tail-cuff method. Format: functional. The following applies: Artery, 12 h. The procedure, abridged: as §1
The test system of assay [6] is Rattus norvegicus. Description: Antihypertensive activity against DOCA-salt induced hypertension in albino rat assessed as reduction in systolic blood pressure at 10 mg/kg, po after 120 mins by tail-cuff method. It is filed as functional. The following applies: Artery, 2 h. The procedure, abridged:
as §1

The test system of assay [7] is Rattus norvegicus. Description: Antihypertensive activity against DOCA-salt induced hypertension in albino rat assessed as reduction in systolic blood pressure at 10 mg/kg, po after 300 mins by tail-cuff method. Format: functional. The settings on record: Artery, 5 h. The procedure, abridged:
as §1

The test system of assay [8] is Rattus norvegicus. Description: Antihypertensive activity against DOCA-salt induced hypertension in albino rat assessed as reduction in systolic blood pressure at 10 mg/kg, po after 15 mins by tail-cuff method. Format: functional. The following applies: Artery, 0.25 h. The essentials: as §1
Assay [9] deals with Rattus norvegicus. Description: Antihypertensive activity against DOCA-salt induced hypertension in albino rat assessed as reduction in systolic blood pressure at 10 mg/kg, po after 900 mins by tail-cuff method. The following applies: Artery, 15 h. It is filed as functional. The essentials:
as §1

Assay [10] has as its system Rattus norvegicus. Description: Antihypertensive activity against DOCA-salt induced hypertension in albino rat assessed as reduction in systolic blood pressure at 10 mg/kg, po after 360 mins by tail-cuff method. It is filed as functional. The settings on record: Artery, 6 h. The procedure, abridged: as §1
Assay [11] concerns Rattus norvegicus. Description: Antihypertensive activity against DOCA-salt induced hypertension in albino rat assessed as reduction in systolic blood pressure at 10 mg/kg, po after 600 mins by tail-cuff method. Format: functional. The settings on record: Artery, 10 h. The procedure, abridged: as §1
Assay [12] has as its system Rattus norvegicus. Description: Antihypertensive activity against DOCA-salt induced hypertension in albino rat assessed as reduction in systolic blood pressure at 10 mg/kg, po after 60 mins by tail-cuff method. The following applies: Artery, 1 h. It is filed as functional. The essentials:
as §1

Activity calls are given as the source filed them. The calls are words filed in the database; no cut-off is given here.

By inhibition in vivo is commonly meant the percentage by which the read-out fell short of the control. In the case of `CC1=C(C(=O)Nc2ccc([N+](=O)[O-])cc2)C(c2cccc([N+](=O)[O-])c2)N=C(SCc2ccc(Cl)cc2)N1` (configuration not stated), the inhibition in vivo at 10 mg/kg was 14.9% in assay [1]; 3.1% in [3]; 20% in assay [4]; 15.5% in assay [5]; 12.4% in assay [6]; 24.1% in assay [7]. Also, the inhibition in vivo at 10 mg/kg in assay [8] is 2.1%; in [9], 12.3%; in assay [10], 33%; in assay [11], 26.2%; in [12], 6.7%. For the same compound, the outcome in assay [2] was Active.
Regarding `CC1=C(C(=O)Nc2ccc([N+](=O)[O-])cc2)C(c2ccc(Br)cc2)N=C(SCc2ccc(Cl)cc2)N1` (configuration not stated), the inhibition in vivo at 10 mg/kg is 19.1% in [1]; 6.2% in assay [3]; 29.7% in assay [4]; 29.4% in assay [5]; 13.9% in assay [6]; 37.9% in assay [7]. In addition, the inhibition in vivo at 10 mg/kg in assay [8] is 3.1%; in assay [9] it was 19%; in [10], 39.2%; in assay [11], 34.4%; in assay [12], 10.8%. Besides, the outcome in [2] was Active.
`CC1=C(C(=O)Nc2ccc(F)cc2)C(c2ccc([N+](=O)[O-])cc2)N=C(SCc2cccc(Cl)c2)N1` (configuration not stated): the inhibition in vivo at 10 mg/kg in assay [1] stood at 11.9%; in assay [3] it was 4.1%; in assay [4], 15.9%; in assay [5], 12.9%; in assay [6], 9.8%; in assay [7], 18.5%. For the same compound, the inhibition in vivo at 10 mg/kg in assay [8] is 2.1%; in assay [9], 10.8%; in assay [10] it was 21.1%; in assay [11], 16.4%; in assay [12], 7.2%. The outcome in assay [2] was Active.
Turning to `COC(=O)C1=C(C)NC(C)=C(C(=O)OC)C1c1ccccc1[N+](=O)[O-]` [NIFEDIPINE], the inhibition in vivo at 10 mg/kg in [1] stood at 17.5%; in assay [3], 3.1%; in [4], 25.6%; in assay [5], 18.6%; in assay [6], 11.3%; in assay [7], 32.3%. Besides, the inhibition in vivo at 10 mg/kg was 1.5% in assay [8]; 16.9% in [9]; 38.1% in [10]; 24.1% in [11]; 7.7% in assay [12]. Further, in assay [2], the outcome was Active.
For the compound `COc1ccc(C2N=C(SCc3ccccc3Cl)NC(C)=C2C(=O)Nc2ccc(Br)cc2)cc1` (configuration not stated), the inhibition in vivo at 10 mg/kg in assay [1] amounted to 11.3%; in assay [3] it was 4.6%; in assay [4] it was 15.4%; in assay [5], 10.8%; in [6] it was 8.2%; in [7] it was 17.9%. In addition, the inhibition in vivo at 10 mg/kg in assay [8] amounted to 3.1%; in [9], 7.2%; in assay [10] it was 20.6%; in [11], 13.3%; in assay [12], 6.7%. In assay [2], the result was Active.
Turning to `CC1=C(C(=O)Nc2ccc([N+](=O)[O-])cc2)C(c2ccc(Br)cc2)N=C(SCc2ccccc2)N1` (configuration not stated), the inhibition in vivo at 10 mg/kg in [1] amounted to 19.6%; in assay [3] it was 3.6%; in assay [4], 27.7%; in assay [5], 21.1%; in assay [6], 13.4%; in assay [7], 29.7%. For the same compound, the inhibition in vivo at 10 mg/kg in assay [8] came to 2.1%; in assay [9] it was 19.5%; in assay [10] it was 37.6%; in assay [11], 27.2%; in assay [12], 8.2%. In addition, the result in assay [2] was Active.
